Results as given in ChEMBL document CHEMBL3046481, “Design, synthesis, and bioactivity study of novel benzoylpyridazyl ureas” (2009).

Columns and labels:
Assay type in all cases: functional
Culex pipiens pallens [1] = assay: Larvicidal activity against fourth-instar larval stage of Culex pipiens pallens (mosquito) assessed as mortality at 2 mg/l at 25 +/-1 degC measured after 8 days; details: 192 h
Outline: (§1)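 Insects were laboratory-reared and the bioassay was repeated at 25 ± 1 °C as statistics required. Larvae were scored dead or alive, and mortality was corrected with Abbott's formula. Results are given as percentage mortality on a 0–100 scale, where 0 is no activity and 100 is total kill. Hexaflumuron was run under the same conditions as the reference.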

Mythimna separata [2] = assay: Larvicidal activity against fourth-instar larval stage of Mythimna separata (Oriental armyworm) in compound pretreated corn leaves assessed as mortality at 100 mg/l at 25 +/-1 degC measured after 4 days; outline: as §1
Mythimna separata [3] = assay: Larvicidal activity against fourth-instar larval stage of Mythimna separata (Oriental armyworm) in compound pretreated corn leaves assessed as mortality at 200 mg/l at 25 +/-1 degC measured after 4 days; outline: as §1
Mythimna separata [4] = assay: Larvicidal activity against fourth-instar larval stage of Mythimna separata (Oriental armyworm) in compound pretreated corn leaves assessed as mortality at 50 mg/l at 25 +/-1 degC measured after 4 days; outline: as §1
Culex pipiens pallens [5] = assay: Larvicidal activity against fourth-instar larval stage of Culex pipiens pallens (mosquito) assessed as mortality at 1 mg/l at 25 +/-1 degC measured after 8 days; details: 192 h; outline: as §1
Mythimna separata [6] = assay: Larvicidal activity against fourth-instar larval stage of Mythimna separata (Oriental armyworm) in compound pretreated corn leaves assessed as mortality at 25 mg/l at 25 +/-1 degC measured after 4 days; outline: as §1
Mythimna separata [7] = assay: Larvicidal activity against fourth-instar larval stage of Mythimna separata (Oriental armyworm) in compound pretreated corn leaves assessed as mortality at 10 mg/l at 25 +/-1 degC measured after 4 days; outline: as §1
Culex pipiens pallens [8] = assay: Larvicidal activity against fourth-instar larval stage of Culex pipiens pallens (mosquito) assessed as mortality at 0.25 mg/l at 25 +/-1 degC measured after 8 days; details: 192 h; outline: as §1

SMILES | mortality at 2 µg/mL (Culex pipiens pallens [1]) [%] | mortality at 200 µg/mL (Mythimna separata [3]) [%] | also measured
O=C(NC(=O)c1c(F)cccc1F)Nc1ccc(Oc2c(Cl)cc(Cl)cc2Cl)nn1 | 20 |  | mortality at 100 µg/mL (Mythimna separata [2]): 10%
O=C(NC(=O)c1c(F)cccc1F)Nc1ccc(Oc2ccc(Cl)cc2Cl)nn1 | 60 | 20 | 
CC(C)Oc1ccc(NC(=O)NC(=O)c2c(F)cccc2F)nn1 | 10 | 100 | mortality at 50 µg/mL (Mythimna separata [4]): 70%; mortality at 100 µg/mL (Mythimna separata [2]): 100%
Cc1ccc(NC(=O)NC(=O)c2c(F)cccc2F)nn1 | 20 | 10 | 
O=C(NC(=O)c1c(F)cccc1F)Nc1ccc(OCc2ccc(Cl)cc2)nn1 | 10 | 10 | 
O=C(NC(=O)c1c(F)cccc1F)Nc1ccc(Oc2ccc(Br)cc2)nn1 | 100 | 30 | mortality at 1 µg/mL (Culex pipiens pallens [5]): 90%
O=C(NC(=O)c1c(F)cccc1F)Nc1ccc(OCC(F)(F)F)nn1 |  |  | mortality at 25 µg/mL (Mythimna separata [6]): 100%; mortality at 10 µg/mL (Mythimna separata [7]): 80%; mortality at 1 µg/mL (Culex pipiens pallens [5]): 30%
CCOc1ccc(NC(=O)NC(=O)c2c(F)cccc2F)nn1 | 20 | 100 | mortality at 50 µg/mL (Mythimna separata [4]): 80%; mortality at 100 µg/mL (Mythimna separata [2]): 100%
O=C(NC(=O)c1c(F)cccc1F)Nc1cc(Cl)c(OC(F)(F)C(F)F)c(Cl)c1 [HEXAFLUMURON] |  |  | mortality at 10 µg/mL (Mythimna separata [7]): 80%; mortality at 0.25 µg/mL (Culex pipiens pallens [8]): 100%
CCCCSc1ccc(NC(=O)NC(=O)c2c(F)cccc2F)nn1 |  | 100 | mortality at 50 µg/mL (Mythimna separata [4]): 90%; mortality at 100 µg/mL (Mythimna separata [2]): 100%
O=C(NC(=O)c1c(F)cccc1F)Nc1ccc(Oc2ccccc2Cl)nn1 | 40 | 20 | 
O=C(NC(=O)c1c(F)cccc1F)Nc1ccc(Sc2ccccc2)nn1 |  | 20 | 
O=C(NC(=O)c1c(F)cccc1F)Nc1ccc(Oc2ccc(Cl)cc2)nn1 | 20 | 10 | 
COc1ccc(Oc2ccc(NC(=O)NC(=O)c3c(F)cccc3F)nn2)cc1 | 10 | 10 | 
Cc1ccc(Oc2ccc(NC(=O)NC(=O)c3c(F)cccc3F)nn2)cc1 | 0 | 0 | 
